These results are taken from ChEMBL document CHEMBL1157719, “1-Indol-1-yl-propan-2-ones and related heterocyclic compounds as dual inhibitors of cytosolic phospholipase A(2)alpha and fatty acid amide hydrolase” (Bioorg Med Chem, 2010).

The nature of assay [1]: inhibition of MAGL up to 10 uM. The method, boiled down: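 MAGL set up like the FAAH assay, using pyrene-labelled substrate 1,3-dihydroxypropan-2-yl 4-pyren-1-ylbutanoate; product measured by RP-HPLC with fluorescence detection; highest test concentration 10 μM.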
Assay [2] deals with T1, Cytosolic phospholipase A2 (Homo sapiens) (UniProt P47712).
T1 sequence (whole entry): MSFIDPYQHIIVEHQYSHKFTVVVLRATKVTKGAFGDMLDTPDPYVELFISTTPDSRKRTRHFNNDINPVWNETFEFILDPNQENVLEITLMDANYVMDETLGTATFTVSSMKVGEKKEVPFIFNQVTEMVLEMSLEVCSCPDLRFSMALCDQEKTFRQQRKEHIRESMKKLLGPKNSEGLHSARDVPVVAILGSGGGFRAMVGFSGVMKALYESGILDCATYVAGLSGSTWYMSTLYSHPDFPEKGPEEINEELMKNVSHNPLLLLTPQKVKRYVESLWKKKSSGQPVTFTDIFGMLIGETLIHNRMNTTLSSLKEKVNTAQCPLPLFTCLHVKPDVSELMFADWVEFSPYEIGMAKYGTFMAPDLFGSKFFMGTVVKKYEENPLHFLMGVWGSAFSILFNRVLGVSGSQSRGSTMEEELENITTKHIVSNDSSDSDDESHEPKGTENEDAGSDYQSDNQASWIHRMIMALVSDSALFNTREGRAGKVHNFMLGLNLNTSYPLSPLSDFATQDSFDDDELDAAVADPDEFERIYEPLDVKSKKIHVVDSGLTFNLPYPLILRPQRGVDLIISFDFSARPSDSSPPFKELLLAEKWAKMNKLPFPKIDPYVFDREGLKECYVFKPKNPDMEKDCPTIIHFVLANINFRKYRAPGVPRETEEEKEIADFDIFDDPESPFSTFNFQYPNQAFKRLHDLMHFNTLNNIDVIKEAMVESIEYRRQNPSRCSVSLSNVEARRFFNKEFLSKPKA
The experiment in a line: Inhibition of cPLA2 from human platelets at 10 uM by RP-HPLC. The method, boiled down:
(§1)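 cPLA2α purified from human platelets; substrate sonicated covesicles of SAPC 200 μM and 1,2-dioleoyl-sn-glycerol 100 μM. Reaction 60 min, stopped with acetonitrile/methanol/0.1 M EDTA-Na2 containing 4-undecyloxybenzoic acid internal standard and NDGA. Arachidonic acid released measured by RP-HPLC, UV 200 nm, after solid-phase extraction, with vs without inhibitor; max 10 μM. IC50 means of at least two independent determinations.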

Assay [3] has as its target T2, Fatty-acid amide hydrolase 1 (Rattus norvegicus) (UniProt P97612).
T2 sequence (whole entry): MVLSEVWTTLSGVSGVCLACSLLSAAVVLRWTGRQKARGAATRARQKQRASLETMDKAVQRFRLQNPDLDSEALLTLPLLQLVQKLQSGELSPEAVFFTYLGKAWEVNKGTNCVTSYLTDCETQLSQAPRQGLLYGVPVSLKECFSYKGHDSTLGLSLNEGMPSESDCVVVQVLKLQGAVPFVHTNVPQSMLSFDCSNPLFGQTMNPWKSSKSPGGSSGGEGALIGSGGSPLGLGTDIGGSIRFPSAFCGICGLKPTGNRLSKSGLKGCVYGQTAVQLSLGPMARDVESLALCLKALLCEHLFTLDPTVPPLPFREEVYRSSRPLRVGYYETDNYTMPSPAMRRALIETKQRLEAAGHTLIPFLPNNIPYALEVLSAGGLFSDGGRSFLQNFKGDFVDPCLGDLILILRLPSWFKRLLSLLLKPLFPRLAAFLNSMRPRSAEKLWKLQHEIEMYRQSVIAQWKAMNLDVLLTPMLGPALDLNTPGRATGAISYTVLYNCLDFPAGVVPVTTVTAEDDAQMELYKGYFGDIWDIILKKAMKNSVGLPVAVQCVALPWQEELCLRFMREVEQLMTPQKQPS
The assay can be described thus: Inhibition of FAAH from rat brain microsomes at 10 uM by RP-HPLC. In outline:
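Rat brain microsomes as FAAH source; substrate N-(2-hydroxyethyl)-4-pyren-1-ylbutanamide 100 μM solubilized with Triton X-100 0.2%. Incubated 45 min, then stopped with acetonitrile/methanol plus internal standard 6-pyren-1-ylhexanoic acid. Released 4-pyren-1-ylbutanoic acid quantified directly by RP-HPLC with fluorescence (ex 340, em 380 nm), with vs without inhibitor. Inhibitor max 10 μM; IC50 means of at least two independent determinations.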

In assay [4] the target is T3, Cytosolic phospholipase A2 (Homo sapiens, UniProt P47712).
T3 sequence (P47712 whole entry): T1 sequence (whole entry)
The experiment in a line: Inhibition of cPLA2 from human platelets by RP-HPLC. In outline:
as §1

Assay [5] concerns the target T4, Fatty-acid amide hydrolase 1 (Rattus norvegicus, UniProt P97612).
T4 sequence (P97612 whole entry): T2 sequence (whole entry)
The assay can be described thus: Inhibition of FAAH from rat brain microsomes by RP-HPLC.

Active and inactive are the calls of the source. The rule behind the calls is not given here. Bounds are passed on as bounds.

As for `CCCCCCCCc1ccc(OCC(=O)Cn2cncc2C(=O)O)cc1`, the inhibition result in assay [1] and in assay [3] was “inactive” throughout. In addition, in assay [2], the inhibition was found to be 18%. Further, the 50% inhibitory concentration (IC50) in assay [4] was more than 10 µM.
`CCCCCCCCc1ccc(OCC(=O)Cn2cnc3ccccc32)cc1`: the inhibition entry in assay [1] is “inactive”. The inhibition in assay [2] stood at 36%. Further, the IC50 in assay [5] was 1 µM; in assay [4], more than 10 µM.
With `CCCCCCCCc1ccc(OCC(=O)Cn2nccc2C(=O)O)cc1`, the inhibition entry in assay [1] and in assay [3] was “inactive” throughout. The same molecule came in with an inhibition in assay [2] of 21%. In assay [4], this molecule showed an IC50 of more than 10 µM.
In the case of `CCCCCCCCc1ccc(OCC(=O)Cn2cccn2)cc1`, the inhibition entry in assay [1] is “inactive”. The molecule further displayed an inhibition in assay [2] of 43%. In addition, the IC50 in assay [5] is 2 µM; in assay [4] it was more than 10 µM.
Take `CCCCCCCCc1ccc(OCC(=O)Cn2ccc3cc(OC)ccc32)cc1`: the inhibition entry in assay [1] and in assay [2] was “inactive” throughout. In assay [3], this molecule showed an inhibition of 22%. The molecule also showed an IC50 in assay [5] of more than 10 µM.
